Article PMC9359405 (International Journal of Nanomedicine, 2022)

What was measured:
Format in all cases: in vivo, Wistar rats
[1] = tested on: P-gp; assay: Immunohistochemistry of efflux proteins in brain tissue; conditions: intranasal 1.25 mg/kg, 14 days, score 0-12
[2] = tested on: MRP1; assay: as above; conditions: intranasal 1.25 mg/kg, 14 days, score 0-12
[3] = tested on: BCRP; assay: as above; conditions: intranasal 1.25 mg/kg, 14 days, score 0-12
[4] = Pharmacokinetics in blood and vital organs; conditions: for CL/F: gavage; for AUC(0-t) / Cmax / MRT last / Tmax / half-life: male, Wistar, rat, po
Procedure, shortened: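 Male Wistar rats (200±20 g) received the test compound as an aqueous solution by gavage. Five rats were sampled at each of 11 times from 5 min to 24 h, and blood and organs were collected and weighed. Tissue homogenates (1% perchloric acid) and plasma (6% perchloric acid) were deproteinized, extracted into ethyl acetate at pH 11.8, and analysed by HPLC at 308 nm. Mean±SD, n=5.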

[5] = nasal NEs vs gavage HupA aqueous solution

Question: Which results are given for `C/C=C1\[C@H]2C=C(C)C[C@]1(N)c1ccc(=O)[nH]c1C2` [HupA Solution, huperzine A]?
Answer: P-gp protein expression (immunoreactive score) [1]: higher in the HupA aqueous solution group than in the blank control group; MRP1 protein expression (immunoreactive score) [2]: higher in the HupA aqueous solution group than in the blank control group; BCRP protein expression (immunoreactive score) [3]: higher in the HupA aqueous solution group than in the blank control group; CL/F ([4]; Brain): 42.63 ± 7.93 mL·h; CL/F ([4]; Heart): 7.26 ± 0.05 mL·h; CL/F ([4]; Kidney): 0.91 ± 0.02 mL·h; CL/F ([4]; Liver): 2.88 ± 0.15 mL·h; CL/F ([4]; Lung): 4.03 ± 0.09 mL·h; CL/F ([4]; Plasma): 9.88 ± 0.89 mL·h; CL/F ([4]; Spleen): 2.45 ± 0.03 mL·h; AUC(0-t) ([4]; brain): 28.6 ± 5.72 ng·h/mL; Cmax ([4]; brain): 15 ± 4.25 ng/mL; MRT last ([4]; brain): 1.49 ± 0.12 h; Tmax ([4]; brain): 0.5 h; half-life ([4]; brain): 1.27 ± 0.16 h; AUC(0-t) ([4]; heart): 163 ± 5.85 ng·h/mL; Cmax ([4]; heart): 163 ± 7.33 ng/mL; MRT last ([4]; heart): 1.6 ± 0.05 h; Tmax ([4]; heart): 0.5 h; half-life ([4]; heart): 2.21 ± 0.68 h; AUC(0-t) ([4]; kidney): 1350 ± 33.3 ng·h/mL; Cmax ([4]; kidney): 567 ± 40.6 ng/mL; MRT last ([4]; kidney): 2.78 ± 0.05 h; Tmax ([4]; kidney): 1 h; half-life ([4]; kidney): 2.1 ± 0.1 h; AUC(0-t) ([4]; liver): 424 ± 22.9 ng·h/mL; Cmax ([4]; liver): 256 ± 8.27 ng/mL; MRT last ([4]; liver): 1.95 ± 0.04 h; Tmax ([4]; liver): 0.5 h; AUC(0-t) ([4]; lung): 288 ± 13 ng·h/mL; Cmax ([4]; lung): 173 ± 14.1 ng/mL; MRT last ([4]; lung): 2.28 ± 0.06 h; Tmax ([4]; lung): 1 h; half-life ([4]; lung): 2.49 ± 0.13 h; AUC(0-t) ([4]; plasma): 119 ± 10.1 ng·h/mL; Cmax ([4]; plasma): 109 ± 8.99 ng/mL; MRT last ([4]; plasma): 1.31 ± 0.12 h; Tmax ([4]; plasma): 0.5 h; half-life ([4]; plasma): 1.77 ± 0.83 h; AUC(0-t) ([4]; spleen): 485 ± 5.11 ng·h/mL; Cmax ([4]; spleen): 195 ± 4.58 ng/mL; MRT last ([4]; spleen): 2.03 ± 0.06 h; Tmax ([4]; spleen): 1 h; Concentration (C) of the drug in brain tissue at the same time point (order) [4, 5]: CLf-HupA-NE>CHupA-NE>CHupA aqueous solution; Duration of action in the brain (T) (order) [4, 5]: TLf-HupA-NE>THupA-NE>THupA aqueous solution
